Published values of several laboratories.

Structure (SMILES) | cell line | effect on | mode | method | time | IC50
COc1ccccc1-c1c(C)oc2cc(OC(=O)c3ccco3)ccc2c1=O | human Neutrophil | cell migration | inhibitor |  |  | 430 nM
Cc1cc(=O)oc2ccc(-c3cc(-c4ccc(Cl)cc4)nc(N)n3)c(O)c12 | KB | cell growth or viability |  | MTT | 72 h | 25.6 µg/mL
Nc1ncc(-c2cnn(C3CCNCC3)c2)cc1-c1nnc(CC2CC2)o1 | U-937 | cell growth or viability |  | trypan blue | 72 h | 380 nM
COc1cc(Nc2nccc(-c3cnn4nc(OC)ccc34)n2)cc(C(F)(F)F)c1 | EFO-27 | cell growth or viability |  | ATP luminescence |  | 790 nM
NCC(=O)O | HFF | cell growth or viability |  | MTT | 48 h | 252000 nM
COc1ccccc1-c1c(C(F)(F)F)oc2cc(OC(=O)c3ccccc3)ccc2c1=O | human Neutrophil | cell migration | inhibitor |  |  | 120 nM
COc1cccc2c1C(=O)c1c(O)c3c(c(O)c1C2=O)C[C@@](O)(C(=O)CO)C[C@@H]3O[C@H]1C[C@H](N)[C@H](O)[C@H](C)O1 | KB | cell growth or viability |  | neutral red | 48 h | 0.93 µg/mL
COc1ccc(C(=O)C=Cc2ccc(OC)c(OC)c2)cc1 | J774 | cell growth or viability |  | MTT | 24 h | 100 µg/mL
COC(=O)CCC1=CC2C=CC=CC1C2C1CCCCC1=O (stereo not shown) | U-937 | cell growth or viability |  | flow cytometry |  | 171 nM
Oc1ccc(Nc2nc(-c3ccc(Cl)cc3)cs2)cc1 | UACC-903 | cell growth or viability |  | MTS | 72 h | 33600 nM
O=C1CCCCC1C1C2C=CC=CC1C(CCN1C(=O)c3ccccc3C1=O)=C2 (stereo not shown) | U-937 | cell growth or viability |  | flow cytometry |  | 27 nM
O=C(N/N=C/c1c(O)ccc2ccccc12)c1cc(-c2ccc3ccccc3c2)n[nH]1 | UACC-903 | cell growth or viability |  | MTS | 24 h | 19500 nM
CC(C)C[C@H](NC(=O)[C@H](Cc1ccccc1)NC(=O)c1cnccn1)B(O)O | NCI-H1703 | cell growth or viability |  | ATP luminescence |  | 12 nM
COc1cc(-c2ncn(/C=C\C(=O)OC(C)C)n2)cc(C(F)(F)F)c1 | ML-2 | cell growth or viability |  |  | 72 h | 99 nM
CCc1cc2c(=O)c(-c3nc4ccccc4n3C)c(C)oc2cc1OC(C)=O | human Neutrophil | cell migration | inhibitor |  |  | 27 nM
Cc1ccc(-c2cc(-c3ccc4oc(=O)cc(C)c4c3O)nc(N)n2)cc1 | KB | cell growth or viability |  | MTT | 72 h | > 128 µg/mL
COc1ccc(C=CC(=O)c2ccc(Cl)cc2Cl)cc1OC | J774 | cell growth or viability |  | MTT | 24 h | 6.25 µg/mL
Cc1cc(=O)oc2ccc(-c3cc(-c4cccc(Cl)c4)nc(N)n3)c(O)c12 | KB | cell growth or viability |  | MTT | 72 h | > 128 µg/mL
CCc1c2c(nc3ccc(OC(=O)N4CCC(N5CCCCC5)CC4)cc13)-c1cc3c(c(=O)n1C2)COC(=O)[C@]3(O)CC | HCCLM3 | cell growth or viability |  | MTT | 72 h | 33400 nM
CCCCC1=CC2C=CC=CC1C2C1CCCCC1=O (stereo not shown) | U-937 | cell growth or viability |  | flow cytometry |  | 35 nM
COc1ccccc1-c1c(C(F)(F)F)oc2cc(OC(=O)c3ccco3)ccc2c1=O | human Neutrophil | cell migration | inhibitor |  |  | 180 nM
CCc1c2c(nc3ccc(OC(=O)N4CCC(N5CCCCC5)CC4)cc13)-c1cc3c(c(=O)n1C2)COC(=O)[C@]3(O)CC | KB | cell growth or viability |  | SRB | 72 h | 9800 nM
COc1ccccc1-c1c(C(F)(F)F)oc2cc(OC(=O)C3CC3)ccc2c1=O | human Neutrophil | cell migration | inhibitor |  |  | 360 nM
CCCCCC/C=C1\CC2C=CC=CC1C2C1CCCCC1=O (stereo not shown) | U-937 | cell growth or viability |  | flow cytometry |  | 34 nM
O=C(Oc1ccc2c(=O)c(-c3ccccc3Cl)c(C(F)(F)F)oc2c1)c1cccs1 | human Neutrophil | cell migration | inhibitor |  |  | 80 nM
O=C1CCCCC1C1C2C=CC=CC1/C(=C/Cc1ccccc1)C2 (stereo not shown) | U-937 | cell growth or viability |  | flow cytometry |  | 59 nM
Cc1cc(=O)oc2ccc(-c3cc(-c4cccs4)nc(N)n3)c(O)c12 | KB | cell growth or viability |  | MTT | 72 h | > 128 µg/mL
Oc1ccc(/C=C/c2cc(O)cc(O)c2)cc1 | J774 | cell growth or viability |  | resazurin | 48 h | 162000 nM
